In brackets after ≈: the same amount, converted by molar mass. Activity calls are given as the source filed them. The calls are words filed in the database; no cut-off is given here.
How the values were obtained:
[1] = system: Radical scavenging activity; test: Antioxidant activity assessed as DPPH radical scavenging activity at 6 uM after 30 mins; format: functional
Summary of the method: (§1)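 Samples in EtOH (100 µL) mixed with 25 µL of 1 mM DPPH in EtOH plus 75 µL EtOH, then shaken briefly. Kept 30 min at room temperature in the dark. Absorbance read at 517 nm. % scavenging calculated against control, with blank and sample-blank corrections.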

[2] = system: Radical scavenging activity; test: Antioxidant activity assessed as DPPH radical scavenging activity at 230 uM after 30 mins; format: functional; summary of the method: as §1
[3] = system: HepG2; test: Cytotoxicity against human HepG2 cells at 10 ug/ml; format: functional; conditions: read-out: GI
[4] = Antioxidant activity assessed as inhibition of FeSO4-induced lipid peroxidation at 82 uM by TBARS assay; format: functional
Summary of the method: (§2)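 Linolenic acid methyl ester oxidized under FeSO4 catalysis in 50 mM phosphate buffer pH 7.2 at 50 °C. BHT in ethanol added to stop further oxidation. TBARS developed with trichloroacetic and thiobarbituric acid, 60 °C for 30 min. Read A532 minus A600 background. % inhibition calculated versus uninhibited control, with blank and sample-blank corrections.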

[5] = system: Radical scavenging activity; test: Antioxidant activity assessed as DPPH radical scavenging activity at 115 uM after 30 mins; format: functional; summary of the method: as §1
[6] = system: MCF7; test: Cytotoxicity against human MCF7 cells; format: functional
Summary of the method: (§3)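 Cytotoxicity tested on HM02 gastric adenocarcinoma, HepG2 hepatocellular carcinoma and MCF7 breast adenocarcinoma lines following NCI standards.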

[7] = system: Microbotryum violaceum; test: Antimicrobial activity against Microbotryum violaceum at 50 ug/disk by agar diffusion assay; format: functional, organism-based
Summary of the method: (§4)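 Agar diffusion assay with discs loaded at 50 µg/disk, run against the bacteria, fungi and the green microalga Chlorella fusca.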

[8] = system: [Chlorella] fusca; test: Antimicrobial activity against 'Chlorella' fusca at 50 ug/disk by agar diffusion assay; format: functional, organism-based; conditions: Scenedesmus fuscus; summary of the method: as §4
[9] = system: Priestia megaterium; test: Antimicrobial activity against Bacillus megaterium at 50 ug/disk by agar diffusion assay; format: functional, organism-based; summary of the method: as §4
[10] = system: HepG2; test: Cytotoxicity against human HepG2 cells; format: functional; summary of the method: as §3
[11] = system: Mycotypha microspora; test: Antimicrobial activity against Mycotypha microspora at 50 ug/disk by agar diffusion assay; format: functional, organism-based; summary of the method: as §4
[12] = target: Human immunodeficiency virus type 1 reverse transcriptase (Human immunodeficiency virus 1) (UniProt Q72547); test: Inhibition of HIV1 reverse transcriptase at 66 ug/ml by ELISA
Summary of the method: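 HIV-1 RT activity inhibition measured by ELISA with the test compound at 66 µg/mL.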

[13] = system: Radical scavenging activity; test: Antioxidant activity assessed as DPPH radical scavenging activity at 12 uM after 30 mins; format: functional; summary of the method: as §1
[14] = ABTS radical scavenging activity assessed as trolox equivalents by TEAC assay; format: physicochemical
Summary of the method: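 ABTS radical cation made by passing ABTS in PBS through manganese dioxide, then filtered (0.2 µm). Diluted in 5 mM PBS pH 7.4 to A734 0.700 and preincubated 2 h at room temperature. 1 mL radical mixed with 200 µL ethanolic sample, vortexed 30 s, centrifuged. A734 of lower phase read exactly 2 min after mixing. PBS and ethanol blanks included. Trolox standards used; value is mM Trolox equivalent to 1.0 mM compound.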

[15] = Antioxidant activity assessed as inhibition of FeSO4-induced lipid peroxidation at 8 uM by TBARS assay; format: functional; summary of the method: as §2
[16] = Antioxidant activity assessed as inhibition of FeSO4-induced lipid peroxidation at 33 uM by TBARS assay; format: functional; summary of the method: as §2
[17] = system: Radical scavenging activity; test: Antioxidant activity assessed as DPPH radical scavenging activity at 23 uM after 30 mins; format: functional; summary of the method: as §1
[18] = system: Radical scavenging activity; test: Antioxidant activity assessed as DPPH radical scavenging activity at 58 uM after 30 mins; format: functional; summary of the method: as §1
[19] = Cytotoxicity against human HM02 cells; format: functional; summary of the method: as §3
[20] = system: Aspergillus pseudoglaucus; test: Antimicrobial activity against Eurotium repens at 50 ug/disk by agar diffusion assay; format: functional, organism-based; summary of the method: as §4
[21] = Antioxidant activity assessed as inhibition of FeSO4-induced lipid peroxidation at 16 uM by TBARS assay; format: functional; summary of the method: as §2
[22] = system: Escherichia coli; test: Antimicrobial activity against Escherichia coli at 50 ug/disk by agar diffusion assay; format: functional, organism-based; summary of the method: as §4
[23] = Antioxidant activity assessed as inhibition of FeSO4-induced lipid peroxidation at 164 uM by TBARS assay; format: functional; summary of the method: as §2
[24] = Superoxide radical scavenging activity assessed as trolox equivalents by photochemiluminescence assay
Summary of the method: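 Photochemiluminescence with luminol acting as photosensitizer and detection reagent, generating superoxide. Mix of 2.29 mL reagent 1 (solvent/diluent), 200 µL buffer reagent, 25 µL photosensitizer and 10 µL sample in ethanol or Trolox standard in water. Antioxidant capacity taken from the integral under the curve and expressed as Trolox equivalents.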

Structure (SMILES)	Activity [1]	Activity [2]	inhibition [4]	Activity [5]	GI50 [6]	LC50 [6]	TGI [6]	Activity [7]	Activity [8]	Activity [9]	GI50 [10]	LC50 [10]	TGI [10]	Activity [11]	Activity [13]	Activity [14]	inhibition [15]	inhibition [16]	Activity [17]	Activity [18]	also measured
C/C(=C/CC/C(C)=C/CC/C(C)=C/C(=O)C/C(C)=C/Cc1cc(O)cc(C)c1O)CO	8%	96.4%	67.2%	96.1%	2.2 µg/mL (≈ 5.16 µM)	> 10 µg/mL	5.1 µg/mL (≈ 12 µM)	inactive	inactive	inactive	7.1 µg/mL (≈ 16.6 µM)	> 10 µg/mL	> 10 µg/mL	inactive	12.3%	0.09 mmol/L	10.6%	32.1%	25.1%	64.8%	inhibition of growth at 10 µg/mL [3]: 86%; Activity [12]: inactive; GI50 [19]: 2.3 µg/mL (≈ 5.39 µM); LC50 [19]: > 10 µg/mL; TGI [19]: 7.4 µg/mL (≈ 17.3 µM); Activity [20]: inactive; inhibition [21]: 14.8%; Activity [22]: inactive; inhibition [23]: 73.7%; Activity [24]: 0.59 mmol/L
C/C(=C/CC/C(C)=C/CC/C(C)=C\C(=O)C/C(C)=C/Cc1cc(O)cc(C)c1O)CO	9.1%	96.7%	69.8%	96%	1.8 µg/mL (≈ 4.22 µM)	> 10 µg/mL	4 µg/mL (≈ 9.38 µM)	inactive	inactive	inactive	6.8 µg/mL (≈ 15.9 µM)	> 10 µg/mL	> 10 µg/mL	inactive	15.2%	0.09 mmol/L	12%	31.5%	31.2%	80.1%	inhibition of growth at 10 µg/mL [3]: 87%; Activity [12]: inactive; GI50 [19]: 1.8 µg/mL (≈ 4.22 µM); LC50 [19]: > 10 µg/mL; TGI [19]: 6 µg/mL (≈ 14.1 µM); Activity [20]: inactive; inhibition [21]: 18.3%; Activity [22]: inactive; inhibition [23]: 73.4%; Activity [24]: 0.51 mmol/L
C/C(=C/C(=O)C/C(C)=C/Cc1cc(O)cc(C)c1O)CC/C=C(\C)Cc1cc(C)co1	5.9%	95.8%	66.6%	95.7%	0.9 µg/mL (≈ 2.13 µM)	3.6 µg/mL (≈ 8.52 µM)	1.7 µg/mL (≈ 4.02 µM)	inactive	inactive	inactive	1.7 µg/mL (≈ 4.02 µM)	> 10 µg/mL	5 µg/mL (≈ 11.8 µM)	inactive	11%	0.28 mmol/L	16.4%	38.9%	22.1%	56.7%	GI50 [19]: 0.9 µg/mL (≈ 2.13 µM); LC50 [19]: 4.6 µg/mL (≈ 10.9 µM); TGI [19]: 2 µg/mL (≈ 4.73 µM); Activity [20]: inactive; inhibition [21]: 25.2%; Activity [22]: inactive; inhibition [23]: 74.6%; Activity [24]: 0.79 mmol/L
